Legend:
HT-1080 = test: Antiproliferative activity against human HT1080 cells after 48 hrs by SRB assay; assay type: functional, cell-based; conditions: HT-1080, 48 h
Procedure, shortened: (§1)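 Cells grown in DMEM with 5% FBS at 37 C; seeded per well at 2.5 x 10^3 (HT-1080), 4.0 x 10^3 (HT-29), 3.0 x 10^3 (M21) or 2.5 x 10^3 (MCF7). Drugs from 40 mM DMSO stock, serial dilutions, final 100 µM to 78 nM, DMSO <0.5%.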

HT-29 = test: Antiproliferative activity against human HT-29 cells after 48 hrs by SRB assay; assay type: functional, cell-based; conditions: HT-29, 48 h; procedure, shortened: as §1
M21 [1] = test: Antiproliferative activity against human M21 cells after 48 hrs by SRB assay; assay type: functional, cell-based; conditions: M21, 48 h; procedure, shortened: as §1
MCF7 = test: Antiproliferative activity against human MCF7 cells after 48 hrs by SRB assay; assay type: functional, cell-based; conditions: MCF7, 48 h; procedure, shortened: as §1
M21 [2] = test: Cell cycle arrest in human M21 cells assessed as accumulation at sub-G1 phase at 2 times IC50 after 24 hrs by DAPI staining based flow cytometry relative to control; assay type: functional
Procedure, shortened: (§2)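 Flow cytometry in M21 cells seeded in six-well plates, allowed 24 h, then exposed 24 h to drug (2- or 5-fold IC50); DMSO 0.5% control. Trypsinized, PBS-washed, fixed in ice-cold EtOH, stained with 2 mg/mL DAPI in PBS; sub-G1, G0/G1, S and G2/M fractions measured on LSR II cytometer.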

M21 [3] = test: Cell cycle arrest in human M21 cells assessed as accumulation at G0/G1 phase at 2 times IC50 after 24 hrs by DAPI staining based flow cytometry relative to control; assay type: functional; procedure, shortened: as §2
M21 [4] = test: Cell cycle arrest in human M21 cells assessed as accumulation at S phase at 2 times IC50 after 24 hrs by DAPI staining based flow cytometry relative to control; assay type: functional; procedure, shortened: as §2
M21 [5] = test: Cell cycle arrest in human M21 cells assessed as accumulation at G2/M phase at 2 times IC50 after 24 hrs by DAPI staining based flow cytometry relative to control; assay type: functional; procedure, shortened: as §2
[6] = Alkylating activity at DNA (unknown origin) after 90 mins by colorimetric NBP assay; assay type: functional
Procedure, shortened: (§3)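 NBP alkylation kinetics (Bardos colorimetric method): 400 nmol drug in 1 mL ethanol mixed with 1 mL NBP (10% v/v in 95% ethanol), 1 mL 50 mM acetate buffer pH 4.3 and 1 mL ethanol, kept on ice, then heated at 80 C in shaking water bath; stopped on ice 5 min after 0, 30, 60, 90 min. Rate constant from linear regression of absorbance curve; chlorambucil as positive control.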

[7] = Alkylating activity at DNA (unknown origin) after 90 mins by colorimetric NBP assay relative to chlorambucil; assay type: functional; procedure, shortened: as §3
M21 [8] = test: Cell cycle arrest in human M21 cells assessed as accumulation at S phase at 2 times IC50 after 24 hrs by DAPI staining based flow cytometry relative to control
M21 [9] = test: Cell cycle arrest in human M21 cells assessed as accumulation at G2/M phase at 2 times IC50 after 24 hrs by DAPI staining based flow cytometry relative to control
M21 [10] = test: Cell cycle arrest in human M21 cells assessed as accumulation at G0/G1 phase at 2 times IC50 after 24 hrs by DAPI staining based flow cytometry relative to control
M21 [11] = test: Cell cycle arrest in human M21 cells assessed as accumulation at sub-G1 phase at 2 times IC50 after 24 hrs by DAPI staining based flow cytometry relative to control

SMILES | IC50 (HT-1080) [µM] | IC50 (HT-29) [µM] | IC50 (M21 [1]) [µM] | IC50 (MCF7) [µM] | Activity (M21 [2]) [%] | Activity (M21 [3]) [%] | Activity (M21 [4]) [%] | Activity (M21 [5]) [%] | K [6] [×10⁻³ /s] | fold change (FC) [7] | Activity (M21 [8]) [%] | Activity (M21 [9]) [%] | Activity (M21 [10]) [%] | Activity (M21 [11]) [%]
CC(C)c1ccccc1OS(=O)(=O)c1ccc(NC(=O)CCl)cc1 | 1 | 5.6 | 3.9 | 2.9 | 0.1 | 60.9 | 18 | 21 |  |  |  |  |  | 
CC(=O)Nc1ccc(S(=O)(=O)Oc2ccccc2I)cc1 | 17 | 23 | 27 | 27 |  |  |  |  |  |  |  |  |  | 
CC(C)C(=O)Nc1ccc(S(=O)(=O)Oc2ccccc2I)cc1 | 3.3 | 13 | 13 | 8.1 | 0.2 | 62 | 23.6 | 14.2 |  |  |  |  |  | 
CC(C)(C)C(=O)Nc1ccc(S(=O)(=O)Oc2ccccc2I)cc1 | 2.6 | 9.5 | 8.3 | 6.6 | 0 | 55 | 29.1 | 15.9 |  |  |  |  |  | 
CC(=O)Nc1ccc(S(=O)(=O)Oc2ccccc2C(C)C)cc1 | 12 | 23 | 21 | 16 |  |  |  |  | 0.36 | 14 |  |  |  | 
O=C(CCCCl)Nc1ccc(S(=O)(=O)Oc2ccccc2I)cc1 | 12 | 9.1 | 7.2 | 6.3 | 0.2 | 42 | 17.1 | 40.7 |  |  |  |  |  | 
CC(C)c1ccccc1OS(=O)(=O)c1cccc(NC(=O)CCCl)c1 | 8.2 | 11 | > 40 | 12 |  |  |  |  |  |  |  |  |  | 
CC(C)c1ccccc1OS(=O)(=O)c1ccc(NC(=O)NCC2CCCC2)cc1 | 6 | 6.8 | 6.6 | 7.1 |  |  |  |  |  |  | 14.3 | 21.7 | 63.9 | 0.1
CC(C)c1ccccc1OS(=O)(=O)c1ccc(NC(=O)CCCCl)cc1 | 3.8 | 6.2 | 5.1 | 5.2 | 0.2 | 55.3 | 19.3 | 25.2 |  |  |  |  |  | 
CCCCCC(=O)Nc1ccc(S(=O)(=O)Oc2ccccc2I)cc1 | 9.6 | 13 | 11 | 10 | 0.2 | 42.6 | 12.9 | 44.3 |  |  |  |  |  | 
CC(C)C(=O)Nc1cccc(S(=O)(=O)Oc2ccccc2C(C)C)c1 | 16 | 16 | 17 | 13 | 0.1 | 54.5 | 12.9 | 32.5 |  |  |  |  |  | 
CCCCCC(=O)Nc1cccc(S(=O)(=O)Oc2ccccc2C(C)C)c1 | 11 | 19 | 11 | 12 | 1.5 | 69 | 16 | 13.5 |  |  |  |  |  | 
CC(=O)Nc1cccc(S(=O)(=O)Oc2ccccc2C(C)C)c1 | 21 | 27 | 31 | 21 |  |  |  |  |  |  |  |  |  | 
CCCCCNC(=O)Nc1ccc(S(=O)(=O)Oc2ccccc2I)cc1 | 6.9 | 6.6 | 5.9 | 5.4 |  |  |  |  |  |  | 14.7 | 23 | 62.2 | 0.1
O=C(CCl)Nc1ccc(S(=O)(=O)Oc2ccccc2I)cc1 | 0.6 | 4.1 | 3.9 | 2.5 | 0.3 | 71.1 | 16.5 | 12.1 |  |  |  |  |  | 
CCCC(=O)Nc1cccc(S(=O)(=O)Oc2ccccc2C(C)C)c1 | 15 | 13 | 20 | 9.4 | 3 | 64.2 | 14.4 | 18.4 |  |  |  |  |  | 
CC(C)c1ccccc1OS(=O)(=O)c1ccc(NC(=O)NC2CCCC2)cc1 | 3.9 | 7.4 | 6.1 | 6.2 |  |  |  |  |  |  | 12.5 | 27.2 | 60.2 | 0.1
CCNC(=O)Nc1ccc(S(=O)(=O)Oc2ccccc2CC)cc1 |  |  |  |  |  |  |  |  | 0.032 | 170 |  |  |  | 
CCCCCC(=O)Nc1ccc(S(=O)(=O)Oc2ccccc2C(C)C)cc1 | 6.3 | 6.4 | 6.7 | 5.3 | 3.7 | 41.4 | 28.3 | 26.6 |  |  |  |  |  | 
CC(C)c1ccccc1OS(=O)(=O)c1cccc(NC(=O)C(C)(C)C)c1 | 11 | 19 | 13 | 14 | 0.7 | 61.1 | 20 | 18.2 |  |  |  |  |  | 
CC(C)c1ccccc1OS(=O)(=O)c1cccc(NC(=O)CCl)c1 | 0.78 | 4.5 | 3.9 | 2.2 | 0 | 64.1 | 17.1 | 18.8 |  |  |  |  |  | 
O=C(O)CCCc1ccc(N(CCCl)CCCl)cc1 |  |  |  |  |  |  |  |  | 5.3 |  |  |  |  | 
CC(C)C(=O)Nc1ccc(S(=O)(=O)Oc2ccccc2C(C)C)cc1 | 4.9 | 14 | 11 | 8.6 | 0.2 | 62 | 27.3 | 10.5 |  |  |  |  |  | 
CC(C)c1ccccc1OS(=O)(=O)c1ccc(NC(=O)NCCCl)cc1 |  |  |  |  |  |  |  |  | 0.0034 | 1600 |  |  |  | 
CCC(=O)Nc1cccc(S(=O)(=O)Oc2ccccc2C(C)C)c1 | 12 | 22 | 25 | 14 |  |  |  |  |  |  |  |  |  | 
